From ChEMBL document CHEMBL3272240, “[1-deaminopenicillamine,4-valine]-8-D-arginine-vasopressin, a highly potent inhibitor of the vasopressor response to arginine-vasopressin” (J Med Chem, 1977)
The source made the active and inactive calls. The calls are words filed in the database; no cut-off is given here. Starred links: 1 amine or outer side, 2 acyl side, 3 side chain; linkers in the order of their positions; H or OH if unused. Positions of bridges follow the written chain, without caps; N, C: chain ends. Non-standard residues stand in square brackets, D forms with d. Residues, ends and D or L forms follow the SMILES beside them. X2 = CCC(CC)(CC(=O)[*:1])S[*:2]; X1 = CC(C)(CC(=O)[*:1])S[*:2]; Mpa = O=C(O)CCS

Legend:
Rattus norvegicus [1] = assay: Antidiuretic activity in Brattleboro rat hereditary hypothalamic diabetes insipidus model at 100 ug/kg, sc measured over 1.7 hrs; assay type: functional, organism-based; settings: Urine
Outline: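 Single subcutaneous injection into Brattleboro rats with hereditary hypothalamic diabetes insipidus. The value recorded is the duration, in hours, for which diuresis was inhibited (antidiuresis) after dosing.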

[2] = Antioxytocic activity in Sherman albino rat uterus assessed as inhibition of oxytocin-induced contraction; assay type: functional, tissue-based
Outline: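 Isolated rat uterus in magnesium-free van Dyke-Hastings solution. The antagonist was added to the bath immediately before injection of agonist (USP Posterior Pituitary Reference Standard). pA2 was calculated per Schild as the −log molar antagonist concentration reducing the response to 2X units of agonist to that of X units. A pA2 was computed per assay group and reported as mean ± SE.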

Rattus norvegicus [3] = assay: Antivasopressor activity in iv dosed phenoxybenzamine-treated rat assessed as inhibition of lysine-vasopressin-induced vasopressor response; assay type: functional, organism-based; settings: read-out: pA2 (converted)
Outline: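 Urethane-anesthetized, phenoxybenzamine-treated rats as in the standard rat vasopressor assay. The antagonist was given iv immediately before iv injection of agonist standard, with LVP as agonist. pA2 is the −log molar antagonist concentration halving the effect of a doubled agonist dose. Peptide was assumed uniformly distributed in blood volume. pA2 was computed per assay group and reported as mean ± SE.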

Rattus norvegicus [4] = assay: Antidiuretic activity in sc dosed Brattleboro rat hereditary hypothalamic diabetes insipidus model; assay type: functional, organism-based; settings: Urine
Rattus norvegicus [5] = assay: Antivasopressor activity in phenoxybenzamine-treated rat assessed as inhibition of arginine-vasopressin-induced vasopressor response at 10 ug/kg, iv measured for >= 2.5 hrs; assay type: functional, organism-based
Outline: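 Rats received a single iv injection of 10 μg/kg antagonist. Vasopressor responses to AVP challenges of 10-40 mU/kg (about 25-100 ng/kg) were then followed. The duration of inhibition was recorded as an average period.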

Rattus norvegicus [6] = assay: Antidiuretic antagonist activity in sc dosed Brattleboro rat hereditary hypothalamic diabetes insipidus model; assay type: functional, organism-based; settings: Urine
Rattus norvegicus [7] = organism: Rattus norvegicus; assay: Antivasopressor activity in phenoxybenzamine-treated rat assessed as inhibition of angiotensin 2-induced vasopressor response; assay type: functional, organism-based
Rattus norvegicus [8] = organism: Rattus norvegicus; assay: Antivasopressor activity in phenoxybenzamine-treated rat assessed as inhibition of norepinephrine-induced vasopressor response; assay type: functional, organism-based
Rattus norvegicus [9] = assay: Antidiuretic activity in sc dosed Brattleboro rat hereditary hypothalamic diabetes insipidus model measured over 6 hrs; assay type: functional, Urine
Outline: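 Brattleboro rats with hereditary hypothalamic diabetes insipidus received a single sc injection of 100 ng/kg. Inhibition of diuresis was followed over time to record its duration.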

[10] = Oxytocic activity in Sherman albino rat uterus assessed as contraction; assay type: functional
Rattus norvegicus [11] = assay: Ratio of dPVDAVP to compound for antidiuretic activity in sc dosed Brattleboro rat hereditary hypothalamic diabetes insipidus model

In the case of `N=C(N)NCCC[C@H](NC(=O)[C@@H]1CCCN1C(=O)[C@@H]1CSSC[C@H](N)C(=O)N[C@@H](Cc2ccc(O)cc2)C(=O)N[C@@H](Cc2ccccc2)C(=O)N[C@@H](CCC(N)=O)C(=O)N[C@@H](CC(N)=O)C(=O)N1)C(=O)NCC(N)=O`, the Activity (Rattus norvegicus [1]) is reported as “Active”.
Compound `CCC1(CC)CC(=O)N[C@@H](Cc2ccc(O)cc2)C(=O)N[C@@H](Cc2ccccc2)C(=O)N[C@@H](CCC(N)=O)C(=O)N[C@@H](CC(N)=O)C(=O)N[C@H](C(=O)N2CCC[C@H]2C(=O)N[C@@H](CCCCN)C(=O)NCC(N)=O)CSS1` (YFQNCPKG-NH2; linker N-5 via X2) has a pA2 [2] of 6.84 and a Kb (Rattus norvegicus [3]) of 70.8 nM.
With `CC(C)[C@@H]1NC(=O)[C@H](Cc2ccccc2)NC(=O)[C@H](Cc2ccc(O)cc2)NC(=O)CC(C)(C)SSC[C@@H](C(=O)N2CCC[C@H]2C(=O)N[C@H](CCCNC(=N)N)C(=O)NCC(N)=O)NC(=O)[C@H](CC(N)=O)NC1=O` (YFVNCP[dR]G-NH2; linker N-5 via X1) the pA2 [2] was 7.23, the Activity (Rattus norvegicus [4]) was “Active” and the inhibition (Rattus norvegicus [5]) was “Active”. For the same compound, the Activity (Rattus norvegicus [6]) was “inactive”, the inhibition (Rattus norvegicus [7]) was “inactive” and the inhibition (Rattus norvegicus [8]) was “inactive”. For the same compound, the Activity (Rattus norvegicus [9]) was 123 U/mg.
Work on `CC(C)[C@@H]1NC(=O)[C@H](Cc2ccccc2)NC(=O)[C@H](Cc2ccc(O)cc2)NC(=O)CCSSC[C@@H](C(=O)N2CCC[C@H]2C(=O)N[C@H](CCCNC(=N)N)C(=O)NCC(N)=O)NC(=O)[C@H](CC(N)=O)NC1=O` ([Mpa]YFVNCP[dR]G-NH2; disulfide 1-6) yielded an Activity [10] of 8 U/mg, a Ratio (Rattus norvegicus [11]) of 10 and an Activity (Rattus norvegicus [9]) of 1230 U/mg.
